Test results reported in PubChem BioAssay.
Activity calls are given as the source filed them. Unless noted, no rule for the calls is given here.

How the values were obtained:
[1] = biological target: Pantothenate synthetase (Mycobacterium tuberculosis (strain ATCC 25618 / H37Rv)) (UniProt P9WIL5); assay: Coupled enzyme confirmation of inhibitors against recombinant Mtb PanC (AID 375); details: coupled enzyme assay; at 10 µM, stronger effect = higher value;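 also: 0% = full reaction with vehicle and 100% = no enzyme background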
[2] = reduced viability of SK-BR-3 breast cancer cells – cell-based, 24 h, human, pilot screen (AID 572;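 active = viability at or below 10% of carrier control in both of two separate runs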;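 also: compound exposure lasted between 18 and 24 h rather than exactly 24 h; 100% = carrier-treated control wells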); details: SK-BR-3 viability, CellTiter-Glo luminescence, at 10 µM, stronger effect = lower value
[3] = HUVEC growth inhibition – cell-based, human, primary screen (AID 575;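 active = viability at or below 30% in both replicate assays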;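 also: 100% = median of untreated cell wells with 0.1% DMSO on each plate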); details: HUVEC proliferation, CellTiter-Glo luminescence, 72 h; at 10 µM; stronger effect = lower value
In short: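 Test system – primary HUVEC, no more than 12 passages · Dosing – one dose, 10 µM final, 0.1% DMSO · Times – 72 h treatment at 37 °C · Measured by – ATP-based CellTiter-Glo luminescent read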

[4] = H69AR cell proliferation blockers – human, duplicate replicates, primary screen (AID 580;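 active = viability at or under a set limit in both replicates, limit being median viability minus 3 SD, cut at about 48% in these data, passing the limit was not always enough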;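 also: 100% = mean luminescence of untreated wells and 0% = no signal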); details: H69AR lung tumor cells viability, ATP luminescence, 72 h; at 10 µM; stronger effect = lower value
[5] = MRP1 drug-resistance reversers in H69AR cells – cell-based, doxorubicin co-treatment, pilot screen (AID 601;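 active = viability loss from added drug above about 55%, and viability with drug at most 40%, in both replicates, limit read from the data, passing the limit was not always enough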); details: CellTiter-Glo, 72 h, at 10 µM; for differential viability (reversal): stronger effect = higher value
[6] = yeast transport mutant growth inhibition pilot in 384-well plates, post-Golgi transport modulator project (AID 636; in the data active = inhibition above about 31%); details: absorbance 615 nm, about 18 h, stronger effect = higher value
[7] = growth suppression of yeast trafficking mutant, preliminary HTS, modulators of trafficking downstream of Golgi apparatus project, 1536-format plate, OD 615 nm (AID 637; in the data active = inhibition above about 30%); details: yeast transport mutant growth, absorbance 615 nm, 18 h; stronger effect = higher value
[8] = Her2 expression decrease, cell viability multiplex – SKBR3 breast tumor cells, AlphaScreen, ATP viability, primary screen (AID 461;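 active = Her2 level under about 52% in both replicate screens, with viability over 70% of control, limit read from the data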;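 as to Her2 level: lower value means less Her2 protein in the cells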;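 as to viability: percent of carrier control wells set as 100% viability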); details: SKBR3 Her2 protein level, 18-24 h, measured here: SKBR3 viability, ATP luminescence, at 10 µM
[9] = biological target: Receptor tyrosine-protein kinase erbB-2 (Homo sapiens) (UniProt P04626); assay: as above; details: 18-24 h, at 10 µM, stronger effect = lower value
[10] = H69AR cells + 2 uM doxorubicin, measured here: viability with 2 uM doxorubicin, stronger effect = lower value
[11] = H69AR cells, compound alone cytotoxicity

Pantothenate synthetase (Mycobacterium tuberculosis (strain ATCC 25618 / H37Rv)), sequence (P9WIL5 whole entry, looked up): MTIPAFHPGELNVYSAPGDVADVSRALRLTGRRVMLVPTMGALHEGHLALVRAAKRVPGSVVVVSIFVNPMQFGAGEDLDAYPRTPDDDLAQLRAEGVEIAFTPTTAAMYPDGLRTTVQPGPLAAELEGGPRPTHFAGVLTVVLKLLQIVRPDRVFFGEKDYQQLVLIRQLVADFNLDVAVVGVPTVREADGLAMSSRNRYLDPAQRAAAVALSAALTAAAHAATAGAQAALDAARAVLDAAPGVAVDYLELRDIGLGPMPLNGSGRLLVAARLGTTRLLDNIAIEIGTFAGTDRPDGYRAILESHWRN
Receptor tyrosine-protein kinase erbB-2 (Homo sapiens), sequence (P04626 whole entry, looked up): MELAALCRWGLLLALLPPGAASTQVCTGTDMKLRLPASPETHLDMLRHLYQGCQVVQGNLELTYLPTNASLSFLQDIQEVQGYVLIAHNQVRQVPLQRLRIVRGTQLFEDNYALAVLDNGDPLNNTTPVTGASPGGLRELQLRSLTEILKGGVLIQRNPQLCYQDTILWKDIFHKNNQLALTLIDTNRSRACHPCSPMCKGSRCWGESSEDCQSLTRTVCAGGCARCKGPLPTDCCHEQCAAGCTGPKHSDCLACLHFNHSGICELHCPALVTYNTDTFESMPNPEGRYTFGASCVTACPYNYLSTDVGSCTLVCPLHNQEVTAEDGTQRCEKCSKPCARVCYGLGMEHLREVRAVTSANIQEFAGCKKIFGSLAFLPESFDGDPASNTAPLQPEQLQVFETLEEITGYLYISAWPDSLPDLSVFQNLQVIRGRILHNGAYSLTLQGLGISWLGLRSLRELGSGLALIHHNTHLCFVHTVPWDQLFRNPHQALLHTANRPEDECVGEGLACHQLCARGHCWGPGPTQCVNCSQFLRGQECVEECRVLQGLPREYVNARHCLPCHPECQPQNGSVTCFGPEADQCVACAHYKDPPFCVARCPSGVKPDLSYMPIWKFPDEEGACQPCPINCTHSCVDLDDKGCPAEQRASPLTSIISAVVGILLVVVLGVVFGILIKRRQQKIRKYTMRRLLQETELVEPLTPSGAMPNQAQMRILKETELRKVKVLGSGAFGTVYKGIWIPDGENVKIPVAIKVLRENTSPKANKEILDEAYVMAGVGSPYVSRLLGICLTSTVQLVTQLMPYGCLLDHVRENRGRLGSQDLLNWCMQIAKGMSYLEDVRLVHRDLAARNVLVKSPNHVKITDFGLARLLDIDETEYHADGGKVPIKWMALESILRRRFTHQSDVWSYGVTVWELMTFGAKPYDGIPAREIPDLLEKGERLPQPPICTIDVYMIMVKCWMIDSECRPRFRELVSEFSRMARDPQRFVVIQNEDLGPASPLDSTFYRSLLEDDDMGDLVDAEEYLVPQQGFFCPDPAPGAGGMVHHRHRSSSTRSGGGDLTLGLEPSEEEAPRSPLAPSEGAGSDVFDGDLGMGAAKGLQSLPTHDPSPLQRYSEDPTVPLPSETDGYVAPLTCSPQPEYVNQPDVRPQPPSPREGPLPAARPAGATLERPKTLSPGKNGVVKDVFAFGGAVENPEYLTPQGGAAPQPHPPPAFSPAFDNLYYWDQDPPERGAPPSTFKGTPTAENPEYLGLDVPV

Compound | inhibition [1] | viability [2] | viability [3] | viability [4] | differential viability (reversal) ([5]; H69AR cells + 2 uM doxorubicin) | viability [5, 10] [%] | viability [5, 11] [%] | inhibition [6] | inhibition [7] | viability [8] [%] | Her2 level [9]
c1ccc(Cn2ccnc2)cc1 | 0% (inactive) | 127% (inactive) | 84.4% (inactive) | 93.5% (inactive) | -0.24% (inactive) | 93.7 | 93.5 | 0.78% (inactive) | 22% (inactive) |  | 
COc1ccc(CCNC(=O)c2c(N)n(CCN3CCOCC3)c3nc4ccccc4nc23)cc1 | 0% (inactive) | 104% (inactive) |  | 19.3% (active) | -20.5% (inactive) | 39.8 | 19.3 | 3.82% (inactive) | 1.82% (inactive) | 104 | 87.5% (inactive)
C#C[C@]1(O)CC[C@H]2[C@@H]3CCC4=CC(=O)CC[C@]4(C)[C@H]3CC[C@@]21C | 4% (inactive) | 101% (inactive) | 91.6% (inactive) | 91.3% (inactive) | -13.7% (inactive) | 105 | 91.3 | -1.69% (inactive) | 11.2% (inactive) |  | 
Nc1ccccc1C(=O)OC1CSC1 | 0% (inactive) | 132% (inactive) | 105% (inactive) | 89.2% (inactive) | 0.43% (inactive) | 88.7 | 89.2 | -2.53% (inactive) | 1.45% (inactive) | 132 | 110% (inactive)
CCN1CCN(C(=O)COc2cc(=O)n(CC)c3ccccc23)CC1 | 0% (inactive) | 80.5% (inactive) | 89.2% (inactive) | 90.3% (inactive) | 22.7% (inactive) | 67.6 | 90.3 | 0.38% (inactive) | 0.67% (inactive) | 80.5 | 104% (inactive)
CN(C)c1cc(N)c2c(n1)CCC2 (tested in a mixture with another compound) | 0% (inactive) | 113% (inactive) | 102% (inactive) | 86.1% (inactive) | -1.48% (inactive) | 87.6 | 86.1 | -4.49% (inactive) | -5.17% (inactive) | 113 | 134% (inactive)
